Results as given in ChEMBL document CHEMBL3085660, “Synthesis and evaluation of new coumarin-pyridine hybrids with promising anti-osteoporotic activities” (Eur J Med Chem, 2013).
Activity calls are given as the source filed them. No cut-off for these calls is given here.

How the values were obtained:
[1] = Increase in osteoblastogenesis in mouse Calvarial cells assessed as increase in BMP-2 gene expression at 1 uM by quantitative RT-PCR method relative to untreated-control; format: functional, Calvarial cell
Method in brief: (§1)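 Transcripts of Runx-2, BMP-2 and COL-1 in primary mouse calvarial osteoblasts after compound treatment measured by qPCR, with GAPDH as internal control. Results expressed as fold change over untreated cells.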

Calvarial cell [2] = assay: Induction of osteoblast differentiation in mouse Calvarial cells assessed as increase in alkaline phosphatase activity at 10 nM to 1 uM after 48 hrs by spectrophotometry relative to control; format: functional, cell-based
Method in brief: (§2)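 Neonatal mouse calvarial osteoblasts trypsinized at 70–80% confluence, 2 × 10³ cells/well, treated 48 h in differentiation medium (α-MEM, 10% FCS, 10 mM β-glycerophosphate, ascorbic acid), 1 pM to 1 µM. Cells PBS-washed, freeze-thawed (−80 °C then 37 °C, 30 min each). ALP measured with p-nitrophenylphosphate at 405 nm. Mean ± S.D. of three independent experiments versus untreated control.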

[3] = Increase in mineralization in mouse Calvarial cells assessed as mineralized nodule formation at 1 uM after 21 days using alizarin red-S staining by spectrophotometry relative to untreated-control; format: functional, Calvarial cell
[4] = Increase in mineralization in mouse Calvarial cells assessed as mineralized nodule formation at 100 pM after 21 days using alizarin red-S staining by spectrophotometry relative to untreated-control; format: functional, Calvarial cell
[5] = Increase in osteoblastogenesis in mouse Calvarial cells assessed as increase in Runx-2 gene expression at 100 pM by quantitative RT-PCR method relative to untreated-control; format: functional, Calvarial cell; method in brief: as §1
Calvarial cell [6] = assay: Induction of osteoblast differentiation in mouse Calvarial cells assessed as increase in alkaline phosphatase activity at 100 pM to 1 uM after 48 hrs by spectrophotometry relative to control; format: functional, cell-based; method in brief: as §2
[7] = Increase in osteoblastogenesis in mouse Calvarial cells assessed as increase in BMP-2 gene expression at 100 pM by quantitative RT-PCR method relative to untreated-control; format: functional, Calvarial cell; method in brief: as §1
[8] = Increase in osteoblastogenesis in mouse Calvarial cells assessed as increase in COL1 gene expression at 100 pM by quantitative RT-PCR method relative to untreated-control; format: functional, Calvarial cell; method in brief: as §1
Calvarial cell [9] = assay: Induction of osteoblast differentiation in mouse Calvarial cells assessed as increase in alkaline phosphatase activity at 1 to 100 pM after 48 hrs by spectrophotometry relative to control; format: functional, cell-based; method in brief: as §2
[10] = Increase in mineralization in mouse Calvarial cells assessed as mineralized nodule formation at 1 pM after 21 days using alizarin red-S staining by spectrophotometry relative to untreated-control; format: functional, Calvarial cell
[11] = Increase in osteoblastogenesis in mouse Calvarial cells assessed as increase in Runx-2 gene expression at 10 nM by quantitative RT-PCR method relative to untreated-control; format: functional, Calvarial cell; method in brief: as §1
[12] = Increase in osteoblastogenesis in mouse Calvarial cells assessed as increase in BMP-2 gene expression at 10 nM by quantitative RT-PCR method relative to untreated-control; format: functional, Calvarial cell; method in brief: as §1
[13] = Increase in mineralization in mouse Calvarial cells assessed as mineralized nodule formation at 10 nM after 21 days using alizarin red-S staining by spectrophotometry relative to untreated-control; format: functional, Calvarial cell
Calvarial cell [14] = assay: Induction of osteoblast differentiation in mouse Calvarial cells assessed as increase in alkaline phosphatase activity at 10 nM after 48 hrs by spectrophotometry relative to control; format: functional, cell-based; method in brief: as §2

## CCOC(=O)c1c(C)nc(C)c(C(=O)OCC)c1-c1cc(C)c2oc(=O)c(C(=O)OC)cc2c1
[1]
  fold change (FC): 2.5
Calvarial cell [2]
  Activity: Active
[3]
  fold change (FC): 2

## CCOC(=O)c1cc2cc(-c3c(C(=O)OC)c(C)nc4c3C(=O)CCC4)cc(C(C)CC)c2oc1=O (centres undefined)
[4]
  fold change (FC): 3.5
[5]
  fold change (FC): 5
Calvarial cell [6]
  Activity: Active
[7]
  fold change (FC): 2.4
[8]
  fold change (FC): 3.1

## CCOC(=O)c1c(C)nc2c(c1-c1cc(C(C)CC)c3oc(=O)c(C(=O)OCC)cc3c1)C(=O)CC(C)(C)C2 (centres undefined)
Calvarial cell [9]
  Activity: Active
[10]
  fold change (FC): 2

## CCOC(=O)c1c(C)nc2c(c1-c1cc(C(C)CC)c3oc(=O)c(C(=O)OC)cc3c1)C(=O)CCC2 (centres undefined)
[11]
  fold change (FC): 5.2
[12]
  fold change (FC): 4.8
[13]
  fold change (FC): 3
Calvarial cell [14]
  Activity: Active
